ChEMBL document CHEMBL1944521, “Amide-modified prenylcysteine based Icmt inhibitors: Structure-activity relationships, kinetic analysis and cellular characterization” (Bioorg Med Chem, 2012)
The source made the active and inactive calls. The rule behind the calls is not given here.

Legend:
[1] = biological target: T1, Protein-S-isoprenylcysteine O-methyltransferase (Homo sapiens, UniProt O60725); experiment: Activity at His-tagged human Icmt membrane protein over-expressed in Saccharomyces cerevisiae 2766 using [14C]-SAM as substrate at 25 uM by scintillation counting
[2] = biological target: T1, Protein-S-isoprenylcysteine O-methyltransferase; experiment: Inhibition of His-tagged human Icmt membrane protein over-expressed in Saccharomyces cerevisiae 2766 using [14C]-SAM and N-acetyl-S-farnesyl-l-cysteine as substrate measured after 30 mins by scintillation counting
[3] = biological target: T1, Protein-S-isoprenylcysteine O-methyltransferase; experiment: Inhibition of His-tagged human Icmt membrane protein over-expressed in Saccharomyces cerevisiae 2766 using [14C]-SAM and N-acetyl-S-farnesyl-l-cysteine as substrate at 10 uM preincubated on ice and measured after 30 mins by scintillation counting
[4] = biological target: T1, Protein-S-isoprenylcysteine O-methyltransferase; experiment: Competitive inhibition of His-tagged human Icmt membrane protein over-expressed in Saccharomyces cerevisiae 2766 using [14C]-SAM and N-acetyl-S-farnesyl-l-cysteine as substrate measured after 30 mins by scintillation counting
How it was run: (§1)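 Mode of inhibition: AFC concentration varied at fixed inhibitor levels in the His-hIcmt vapor diffusion assay (14C-SAM, 30 °C, 30 min). Three trials per inhibitor concentration were averaged and plotted as Lineweaver-Burk. KIC and KIU were derived from IC50 by Cheng–Prusoff as adapted by Cer et al.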

[5] = biological target: T1, Protein-S-isoprenylcysteine O-methyltransferase; experiment: Noncompetitive inhibition of His-tagged human Icmt membrane protein over-expressed in Saccharomyces cerevisiae 2766 using [14C]-SAM and N-acetyl-S-farnesyl-l-cysteine as substrate measured after 30 mins by scintillation counting; how it was run: as §1
[6] = biological target: T1, Protein-S-isoprenylcysteine O-methyltransferase; experiment: Inhibition of Icmt in TCR-stimulated human Jurkat T cells assessed as inhibition of Ras-mediated Erk activation at 25 uM after 24 hrs by immunoblot analysis relative to control; format: cell-based
How it was run: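 Jurkat cells were treated 24 h with compound (25 μM), vehicle or simvastatin (36.7 μM), then held with anti-CD-3ε (20 μg/mL) 15 min on ice and stimulated 10 min at 37 °C. Triton lysates were run on 6–15% gels and immunoblotted for phospho-Erk, with GAPDH as loading control. Bands were quantified by densitometry relative to control; three independent experiments.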

[7] = biological target: T1, Protein-S-isoprenylcysteine O-methyltransferase; experiment: Inhibition of Icmt-mediated GFP-K-Ras membrane localization in human Jurkat T cells at 10 uM after 24 hrs by fluorescent microscopic analysis; format: cell-based
How it was run: (§2)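 Jurkat E6.1 cells were electroporated with 20 μg GFP-K-Ras, then treated 24 h at 37 °C with DMSO, simvastatin (20 μM) or compound (0.1, 1, 10 μM). Cells were put on polylysine coverslips, fixed in 3% formaldehyde and viewed by fluorescence microscopy. Localization was scored visually as normal, partial or complete mislocalization in random fields of 100 cells; three independent experiments.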

[8] = biological target: T1, Protein-S-isoprenylcysteine O-methyltransferase; experiment: Inhibition of Icmt-mediated GFP-K-Ras membrane localization in human Jurkat T cells at 0.1 uM after 24 hrs by fluorescent microscopic analysis; format: cell-based; how it was run: as §2
[9] = biological target: T1, Protein-S-isoprenylcysteine O-methyltransferase; experiment: Inhibition of Icmt in TCR-stimulated human Jurkat T cells assessed as inhibition of Ras activation at 25 uM after 24 hrs by immunoblot analysis; format: cell-based
How it was run: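 Jurkat cells were treated 24 h with compound (25 μM), vehicle or simvastatin (36.7 μM), then held with anti-CD-3ε (20 μg/mL) 15 min on ice and stimulated 10 min at 37 °C. GTP-Ras was pulled down from NP40 lysates on GST-RBD glutathione beads (30 min, 4 °C) and immunoblotted with anti-pan-Ras. Bands were quantified by densitometry; three independent experiments.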

T1 sequence (O60725 whole entry): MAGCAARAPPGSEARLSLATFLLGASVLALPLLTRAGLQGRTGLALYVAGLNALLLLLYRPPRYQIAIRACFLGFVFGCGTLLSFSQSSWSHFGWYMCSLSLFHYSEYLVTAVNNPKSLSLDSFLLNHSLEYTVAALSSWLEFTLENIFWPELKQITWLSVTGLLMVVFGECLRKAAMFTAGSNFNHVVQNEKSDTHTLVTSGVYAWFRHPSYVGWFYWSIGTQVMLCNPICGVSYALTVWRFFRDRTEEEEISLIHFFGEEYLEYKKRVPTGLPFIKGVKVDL

| SMILES | Activity [1] | IC50 ([2]; read-out: IC50) [µM] | inhibition [3] | other results |
| --- | --- | --- | --- | --- |
| CC(C)=CCC/C(C)=C/CC/C(C)=C/CSC[C@H](NC(=O)c1cccc2c1oc1ccccc12)C(=O)O | inactive | 58 | Active |  |
| CC(C)=CCC/C(C)=C/CC/C(C)=C/CSC[C@H](NC(=O)c1ccccc1Oc1ccccc1)C(=O)O |  | 6.2 |  | Kic [4]: 1.4 µM; Kiuc [5]: 4.8 µM |
| CC(C)=CC/C(=C/CSC[C@H](NC(=O)c1ccccc1Oc1ccccc1)C(=O)O)CCc1ccc(-c2ccccc2)cc1 |  | 2.5 |  | fold change (FC) [6]: 3; inhibition [7]: 75%; Kic [4]: 0.5 µM; inhibition [8]: 35%; inhibition [9]: Active; Kiuc [5]: 1.9 µM |
| CC(=O)N[C@@H](CSC/C=C(\C)CC/C=C(\C)CCC=C(C)C)C(=O)O |  |  |  | IC50 [2]: Not Active |
| CC(C)=CCC/C(C)=C/CC/C(C)=C/CSC[C@H](NC(=O)c1ccccc1COCc1ccccc1)C(=O)O | inactive | 49 | Active |  |
| CC(C)=CCC/C(C)=C/CC/C(C)=C/CSC[C@@H](C(=O)O)N(C)C(=O)c1ccccc1Oc1ccccc1 | inactive | 6.7 | Active |  |
| CC(C)=CCC/C(C)=C/CC/C(C)=C/CSC[C@H](NC(=O)c1ccccc1COc1ccccc1)C(=O)O | inactive | 75 | Active |  |
| CC(C)=CCC/C(C)=C/CC/C(C)=C/CSC[C@H](NC(=O)c1ccccc1Cc1ccccc1)C(=O)O | inactive | 38 | Active |  |
| CC(C)=CCC/C(C)=C/CC/C(C)=C/CSC[C@@H](NC(=O)c1ccccc1Oc1ccccc1)C(=O)O | inactive | 7.8 | Active |  |
| CC(C)=CCC/C(C)=C/CC/C(C)=C/CSC[C@H](NC(=O)c1ccccc1Sc1ccccc1)C(=O)O | inactive | 14.7 | Active |  |
| CC(C)=CCC/C(C)=C/CC/C(C)=C/CC/C(C)=C/CSC[C@H](NC(=O)c1ccccc1Oc1ccccc1)C(=O)O | inactive | 38 |  |  |
| CC(C)=CCC/C(C)=C/CC/C(C)=C/CSC[C@H](NC(=O)c1cccc(Oc2ccccc2)c1)C(=O)O | inactive | 22.6 |  |  |
| CC(C)=CCC/C(C)=C/CC/C(C)=C/CSC[C@H](NC(=O)c1ccccc1OCc1ccccc1)C(=O)O | inactive | 13.4 | Active |  |
| CCCCCCCCCCCSC[C@H](NC(=O)c1ccccc1Oc1ccccc1)C(=O)O | inactive | 210 | Active |  |
| CC(C)=CCC/C(C)=C/CC/C(C)=C/CSC[C@H](NC(=O)c1ccc(Oc2ccccc2)cc1)C(=O)O | inactive | 63 |  |  |
